In ChEMBL document CHEMBL1158066, “Phytochemical constituents from Salsola tetrandra” (J Nat Prod, 2006):
In brackets after ≈: the same amount, converted by molar mass.

Tests used:
[1] = tested on: Pseudomonas aeruginosa; assay: Antibacterial activity against Pseudomonas aeruginosa ATCC 27853 by microdilution method; assay type: functional
Procedure, shortened: (§1)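 Liquid-medium broth microdilution. Strains kept at -70 °C in glycerol Mueller-Hinton broth; fresh subcultures used for each run. Final inoculum (1-5) × 10^5 cfu/mL. MIC taken as the lowest concentration preventing visible growth. MBC taken as the concentration killing ≥99.9% of the initial inoculum, confirmed by subculturing dilutions onto TSA agar at 30 °C for 18-24 h.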

[2] = Toxicity against Artemia salina; assay type: organism-based; conditions: in vivo, read-out: ED50 (the source's name)
Procedure, shortened: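 Brine shrimp lethality bioassay; the endpoint is death, reported as ED50 in µM.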

[3] = tested on: Escherichia coli; assay: Antibacterial activity against sEscherichia coli ATCC 35218 by microdilution method; assay type: functional; procedure, shortened: as §1
[4] = tested on: Staphylococcus epidermidis; assay: Antibacterial activity against Staphylococcus epidermidis NCIMB 8853 by microdilution method; assay type: functional; procedure, shortened: as §1
[5] = tested on: Staphylococcus aureus; assay: Antibacterial activity against Staphylococcus aureus ATCC 29213 by microdilution method; assay type: functional; procedure, shortened: as §1
[6] = tested on: Micrococcus luteus; assay: Antibacterial activity against sMicrococcus luteus NCIMB 8166 by microdilution method; assay type: functional; procedure, shortened: as §1

Compound | MIC [1] [µg/mL] | LC50 [2] [µM] | MIC [3] [µg/mL] | MBC [4] [µg/mL] | MIC [4] [µg/mL] | MBC [5] [µg/mL] | MIC [5] [µg/mL] | MBC [6] [µg/mL] | MIC [6] [µg/mL] | MBC [3] [µg/mL]
C=C[C@](C)(CC/C=C(\C)CO)O[C@@H]1O[C@H](CO)[C@@H](O)[C@H](O)[C@H]1O | > 700 | 21.8 | > 700 | > 700 | 700 (≈ 2110 µM) | > 700 | 700 (≈ 2110 µM) | > 700 | 600 (≈ 1810 µM) | 
CCCCCC(O)C(O)/C=C/C(O)CCCCCCCC(=O)O (centres undefined) | > 700 |  | > 700 | > 700 | 600 (≈ 1820 µM) | > 700 | 500 (≈ 1510 µM) | 500 (≈ 1510 µM) | 400 (≈ 1210 µM) | 
COc1cc(/C=C/C(=O)NC[C@@H](O)c2ccc(O)cc2)ccc1O | > 700 |  | 400 (≈ 1210 µM) | > 700 | 600 (≈ 1820 µM) | 600 (≈ 1820 µM) | 200 (≈ 607 µM) | 700 (≈ 2130 µM) | 400 (≈ 1210 µM) | 700 (≈ 2130 µM)
COc1cc(/C=C/C(=O)NCCc2ccc(O)cc2)ccc1O [N-TRANS-FERULOYL TYRAMINE] | > 700 |  | > 700 |  | > 700 | > 700 | 500 (≈ 1600 µM) | > 700 | 500 (≈ 1600 µM) | 
CC(=O)/C=C/[C@@]12O[C@]1(C)C[C@@H](O)[C@H](O[C@@H]1O[C@H](CO)[C@@H](O)[C@H](O)[C@H]1O)C2(C)C | > 700 | 10.9 | > 700 | > 700 | 600 (≈ 1490 µM) | > 700 | 700 (≈ 1740 µM) | > 700 | 500 (≈ 1240 µM) | 
COc1cc(O[C@@H]2O[C@H](CO)[C@@H](O)[C@H](O)[C@H]2O)cc(OC)c1OC | > 700 | 28.9 | > 700 | > 700 | 600 (≈ 1730 µM) | > 700 | 700 (≈ 2020 µM) | > 700 | 500 (≈ 1440 µM) | 
CC/C=C\CC(O)C(O)/C=C/C(O)CCCCCCCC(=O)O (centres undefined) | > 700 |  | > 700 | > 700 | 600 (≈ 1830 µM) | > 700 | 500 (≈ 1520 µM) | 500 (≈ 1520 µM) | 400 (≈ 1220 µM) | 
N#C[C@H](O[C@@H]1O[C@H](CO)[C@@H](O)[C@H](O)[C@H]1O)c1ccc(O)cc1 [TAXIPHYLLIN] | > 700 | 0.96 | 600 (≈ 1930 µM) | > 700 | 500 (≈ 1610 µM) | 700 (≈ 2250 µM) | 400 (≈ 1280 µM) | 500 (≈ 1610 µM) | 200 (≈ 642 µM) | > 700
